This is an account of results in ChEMBL document CHEMBL4312005, “Optimization of pyrrolizine-based Schiff bases with 4-thiazolidinone motif: Design, synthesis and investigation of cytotoxicity and anti-inflammatory potency” (Eur J Med Chem, 2020).

Data set [1] concerns MCF7. As to the kind of experiment: Antiproliferative activity against human MCF7 cells assessed as reduction in cell growth incubated for 72 hrs by MTT assay. The data set is classed as functional, cell-based. Conditions: MCF7, 72 h. In outline:
(§1)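 MTT assay on MCF-7, A2780, HT29 and normal MRC5 fibroblast lines (ATCC) grown in DMEM with 10% FBS. Cells exposed to compounds for 72 h, then reduced MTT read at 570 nm.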

Data set [2] has as its system A2780. As to the kind of experiment: Antiproliferative activity against human A2780 cells assessed as reduction in cell growth incubated for 72 hrs by MTT assay. Particulars: A2780, 72 h. Format: functional, cell-based. In outline: as §1
For data set [3], the system named is HT-29. Briefly: Antiproliferative activity against human HT-29 cells assessed as reduction in cell growth incubated for 72 hrs by MTT assay. Particulars: HT-29, 72 h. The data set is classed as functional, cell-based. A digest of the protocol:
as §1

Data set [4] deals with MRC5. As to the kind of experiment: Cytotoxicity against human MRC5 cells assessed as reduction in cell growth incubated for 72 hrs by MTT assay. The data set is classed as cell-based. Particulars: MRC5, 72 h. A digest of the protocol:
as §1

A short description of data set [5]: Selectivity index, ratio of IC50 for cytotoxicity against human MRC5 cells to IC50 for antiproliferative activity against human MCF7 cells. Conditions: MRC5 cells versus MCF7 cells.
A short description of data set [6]: Selectivity index, ratio of IC50 for cytotoxicity against human MRC5 cells to IC50 for antiproliferative activity against human A2780 cells. Conditions: MRC5 cells versus A2780 cells.
Data set [7] deals with Prostaglandin G/H synthase 1 (Homo sapiens, UniProt P23219). Briefly: Inhibition of human COX1 using arachidonic acid as substrate incubated for 2 mins by ELISA method.
Data set [8] has as its system Rattus norvegicus. Briefly: Antiinflammatory activity against albino rats assessed as inhibition of carrageenan-induced paw edema at 0.5 mmol, po measured after 2 hrs relative to control. The data set is classed as functional. In outline: (§2)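 Carrageenan rat paw edema (Winter method) in male and female adult albino rats (100-140 g). […] Swelling inhibition expressed as % of control at 2-4 h after carrageenan injection.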

The subject of data set [9] is Rattus norvegicus. As to the kind of experiment: Antiinflammatory activity against albino rats assessed as inhibition of carrageenan-induced paw edema at 0.5 mmol, po measured after 4 hrs relative to control. Format: functional. A digest of the protocol:
as §2

Data set [10] has as its system MCF7. As to the kind of experiment: Antiproliferative activity against human MCF7 cells assessed as cell viability at 5 uM incubated for 48 hrs by MTT assay (reference value: 100 %). The data set is classed as functional. Particulars: MCF7, 48 h, read-out: Activity. A digest of the protocol:
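Preliminary single-dose screen by MTT assay. MCF-7 cells grown in DMEM/10% FBS were exposed to 5 μM compound for 48 h, and growth% was determined. Values are mean ± S.D., n = 6.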

A short description of data set [11]: Selectivity index, ratio of IC50 for cytotoxicity against human MRC5 cells to IC50 for antiproliferative activity against human HT-29 cells. Particulars: MRC5 cells versus HT-29 cells.

pIC50: −log10 of the molar value.

Prostaglandin G/H synthase 1, sequence (P23219 whole entry): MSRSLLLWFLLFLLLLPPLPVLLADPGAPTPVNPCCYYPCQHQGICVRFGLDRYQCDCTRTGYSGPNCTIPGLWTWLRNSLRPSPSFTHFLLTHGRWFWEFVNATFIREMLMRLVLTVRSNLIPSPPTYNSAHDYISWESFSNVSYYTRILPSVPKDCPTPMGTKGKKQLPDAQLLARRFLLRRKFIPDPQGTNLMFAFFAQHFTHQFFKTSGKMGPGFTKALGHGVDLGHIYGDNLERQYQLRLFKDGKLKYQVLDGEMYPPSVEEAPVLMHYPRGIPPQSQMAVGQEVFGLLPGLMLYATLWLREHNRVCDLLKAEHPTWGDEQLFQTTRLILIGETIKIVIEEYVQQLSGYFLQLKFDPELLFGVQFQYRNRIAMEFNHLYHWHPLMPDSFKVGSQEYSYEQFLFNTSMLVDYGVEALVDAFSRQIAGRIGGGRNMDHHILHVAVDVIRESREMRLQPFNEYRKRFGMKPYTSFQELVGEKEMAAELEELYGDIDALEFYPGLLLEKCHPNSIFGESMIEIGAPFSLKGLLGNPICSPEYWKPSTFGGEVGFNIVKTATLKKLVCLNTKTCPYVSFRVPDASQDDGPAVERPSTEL

With `CCC1SCC(=O)N1c1c(C#N)c2n(c1C(=O)Nc1ccc(Cl)cc1)CCC2` (stereo unspecified), the pIC50 was 6.68 in data set [1]; 6.51 in data set [2]; 6.70 in data set [3]; 6.04 in data set [4]; below 4.00 in data set [7]. Besides, the selectivity ratio in data set [5] and in data set [6] was 3 to 15 each time. In addition, the “inhibition (INH)” value is recorded as 21.76% in data set [8] and 32.48% in data set [9].
Regarding `N#Cc1c(/N=C/c2ccc(Cl)cc2)c(C(=O)Nc2ccc(Br)cc2)n2c1CCC2`, the viability at 5 µM in data set [10] is 73%. The negative-log IC50 (pIC50) was 5.22 in data set [1]; 5.08 in data set [2]; 5.11 in data set [3]; 4.86 in data set [4]; below 4.00 in [7]. Further, the selectivity ratio in [5], in data set [6] and in [11] was 2 to 52 each time.
With `CS(=O)(=O)CCNCc1ccc(-c2ccc3ncnc(Nc4ccc(OCc5cccc(F)c5)c(Cl)c4)c3c2)o1` [LAPATINIB], the figures for the pIC50 in [3] and in data set [4] were 4.90 and 4.86, respectively.
For `CC/C=N/c1c(C#N)c2n(c1C(=O)Nc1ccc(Br)cc1)CCC2`, in data set [10], the viability at 5 µM was determined as 49%. The pIC50 was 6.85 in data set [1]; 6.57 in [2]; 6.05 in data set [3]; 4.67 in data set [4]; 4.85 in data set [7]. Moreover, the selectivity ratio in data set [5], in data set [6] and in [11] was 24 to 152 each time.
Regarding `CC/C=N/c1c(C#N)c2n(c1C(=O)Nc1ccc(C)cc1)CCC2`, the pIC50 was 6.08 in data set [1]; 5.41 in data set [2]; 6.21 in data set [3]; 6.25 in [4]; 4.56 in data set [7].
For `N#Cc1c(/N=C/c2ccccc2)c(C(=O)Nc2ccc(Br)cc2)n2c1CCC2`, in data set [10], the viability at 5 µM was found to be 73%. For the same compound, the pIC50 in data set [1] is 6.30; in data set [2], 5.38; in [3] it was 5.53; in data set [4], 5.05; in [7], below 4.00. The selectivity ratio in data set [5], in data set [6] and in data set [11] was 2 to 52 in each case.
Turning to `CCC1SCC(=O)N1c1c(C#N)c2n(c1C(=O)Nc1ccc(C)cc1)CCC2` (stereo unspecified), the pIC50 in [1] is 6.33; in data set [2], 6.96; in data set [3] it was 6.92; in data set [4], 5.77; in data set [7], below 4.00. Moreover, the selectivity ratio in data set [5] and in [6] was 3 to 15 throughout.
Turning to `N#Cc1c(/N=C/c2cccs2)c(C(=O)Nc2ccc(Br)cc2)n2c1CCC2`, the viability at 5 µM in data set [10] was found to be 77%. Besides, the pIC50 in data set [1] is 5.03; in data set [2], 4.71; in data set [3], 5.44; in [4], 4.64; in [7] it was below 4.00. Besides, the selectivity ratio in data set [5], in data set [6] and in data set [11] was 1 to 10 each time.
Regarding `CC/C=N/c1c(C#N)c2n(c1C(=O)Nc1ccccc1)CCCC2`, the pIC50 in data set [1] is 5.84; in data set [2], 4.81; in [3], 6.85; in data set [4] it was 5.82; in [7], 4.57.
On to `N#Cc1c(/N=C/c2cccnc2)c(C(=O)Nc2ccc(Br)cc2)n2c1CCC2`, for which the viability at 5 µM in [10] was 81%. Also, the pIC50 in data set [1] was 4.95; in data set [2] it was 4.64; in data set [3], 5.58; in [4] it was 4.59; in [7], below 4.00. Further, the selectivity ratio in [5], in data set [6] and in [11] was 1 to 10 each time.
On to `CCC1SCC(=O)N1c1c(C#N)c2n(c1C(=O)Nc1ccccc1)CCCC2` (stereo unspecified), for which the pIC50 is 6.08 in data set [1]; 5.37 in data set [2]; 5.69 in [3]; 4.95 in data set [4]; 4.18 in [7]. In [5], the selectivity ratio fell in the range of 3 to 15.
In the case of `CC/C=N/c1c(C#N)c2n(c1C(=O)Nc1ccc(Cl)cc1)CCC2`, the pIC50 was 6.13 in [1]; 6.24 in data set [2]; 5.99 in [3]; 6.77 in data set [4]; 4.81 in data set [7]. In addition, the “inhibition (INH)” value in [8] worked out at 19.17%; in [9], 24.06%.
